Compound activity: PubChem BioAssay, several laboratories
Most compounds without a hit are left out; they make up all but 2.5% or so of the library.
MsrA inhibitor: bovine MsrA enzyme inhibitors, primary screen, biochemical, absorbance, HTS; Methionine sulfoxide reductase A (Bos taurus); inhibition, % at 15.5 µM; purified bovine MsrA, absorbance read-out; 360,000 compounds, 0.75% hits; AID 651718, 2012; in the data active = inhibition above about 4.5%;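 also: 0% = vehicle wells with enzyme and 100% = reference inhibitor wells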
NadD inh: inhibitors of S. aureus NadD, primary screen, biochemical, colorimetric, uHTS; Nicotinate-nucleotide adenylyltransferase NadD (Staphylococcus aureus N315); purified NadD enzyme, colorimetric absorbance read-out; inhibition, % at 20 µM; 360,000 compounds, 0.78% hits; in the data active = inhibition above about 26%
NR2E3 ag-1: NR2E3 agonists in two-hybrid cells, primary screen, cell-based, luminescence, CHO-S, Gal4-NCOR/VP16-NR2E3; Photoreceptor-specific nuclear receptor (Homo sapiens), Q9Y5X4; luciferase; inhibition of corepressor binding, % at 3.98 µM; 360,000 compounds, 0.35% hits; AID 602229, 2012;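 active = inhibition above the mean of all tested compounds plus 3 SD, cut at about 70% in these data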;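 also: 0% = DMSO with NR2E3 transfected cells and 100% = cells lacking NR2E3 construct; higher means lower luciferase signal from less NR2E3 corepressor binding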
Target sequence (Q9Y5X4 whole entry, looked up, the tested form may be a part): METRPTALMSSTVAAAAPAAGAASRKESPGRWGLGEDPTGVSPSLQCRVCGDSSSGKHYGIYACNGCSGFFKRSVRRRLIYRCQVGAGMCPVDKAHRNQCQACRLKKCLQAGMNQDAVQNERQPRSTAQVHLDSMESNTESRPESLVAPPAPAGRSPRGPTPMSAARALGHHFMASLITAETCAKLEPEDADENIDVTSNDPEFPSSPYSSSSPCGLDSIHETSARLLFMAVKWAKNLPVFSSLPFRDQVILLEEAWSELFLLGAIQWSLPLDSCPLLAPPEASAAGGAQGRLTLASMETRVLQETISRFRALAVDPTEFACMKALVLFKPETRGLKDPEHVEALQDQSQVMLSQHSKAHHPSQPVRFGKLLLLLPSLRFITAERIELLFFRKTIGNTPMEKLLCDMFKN
MsrA act: bovine MsrA enzyme activators, primary screen, biochemical, absorbance, HTS | purified bovine MsrA, absorbance read-out | activation, % at 10.6 µM | 360,000 compounds, 0.3% hits | AID 602163, 2012; in the data active = activation above about 7.5%;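 also: 0% = vehicle and 100% = reference activator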
GalR3 antag: GalR3 antagonists in HEK293 cells, primary screen, cell-based, fluorescence readout. inhibition, % at 3 µM. 360,000 compounds, 0.44% hits. AID 651719, 2012. HEK293 GalR3-CNG cAMP membrane potential fluorescence; galR3 body fused to GalR1 C-terminus;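 active = inhibition above the screen-wide average plus 3 SD, cut at about 13% in these data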;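 also: forskolin and galanin both at EC90 stimulate the cells; cAMP rise reported by CNG channel membrane potential dye signal; 0% = forskolin plus galanin with DMSO and 100% = forskolin alone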
Target sequence (O60755 1-299 limits assumed): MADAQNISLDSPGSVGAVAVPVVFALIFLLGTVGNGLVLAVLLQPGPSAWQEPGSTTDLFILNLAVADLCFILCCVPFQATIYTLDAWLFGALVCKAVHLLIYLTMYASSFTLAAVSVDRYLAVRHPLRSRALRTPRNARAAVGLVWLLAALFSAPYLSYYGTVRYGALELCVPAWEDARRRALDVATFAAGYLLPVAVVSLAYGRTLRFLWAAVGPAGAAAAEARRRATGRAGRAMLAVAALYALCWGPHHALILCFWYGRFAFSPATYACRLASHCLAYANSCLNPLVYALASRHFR
NR2E3 ag-2: inhibitors of NR2E3-RetCOR corepressor binding, primary screen, NR2E3 agonist project, biochemical, TR-FRET, GST-NR2E3, biotin-RetCOR. inhibition of corepressor binding, % at 4.78 µM. AID 2300, 2010. 320,000 compounds, 0.12% hits. 1536-well;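 active = percent inhibition above the cutoff of mean plus 3 SD of all tested compounds, set per screening campaign, cut at about 20% in these data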;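 also: 0% = DMSO wells and 100% = biotin wells as full block of FRET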
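System: GST-NR2E3 and biotin-RetCOR proteins; probe or stimulus: 7 nM biotin-RetCOR; doses: compound at 4.8 µM, single dose; schedule: Compound–protein incubation for 5 h at 4 °C; detection: time-resolved FRET; read-out: percent inhibition; controls: biotin wells as high control, 0.6% DMSO wells as low control; format: 1536-well plates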
NadD inh conf: inhibitors of S. aureus NadD, confirmation, biochemical, colorimetric, single concentration | shares compounds with NadD inh | purified S. aureus NadD, colorimetric enzyme assay | inhibition, % at 20 µM | 2,000 compounds, 13% hits; in the data active = inhibition mostly above about 42%, no sharp cut-off; inactive = mostly below about 42%
An asterisk follows results filed as active; / = no result given.

SMILES | MsrA inhibitor | NadD inh | NR2E3 ag-1 | MsrA act | GalR3 antag | NR2E3 ag-2 | NadD inh conf
Cc1ccc(/C=c2\sc3nc(-c4ccccc4Br)nn3c2=O)o1 | 2.2 | 26.4* | -17.0 | -0.4 | -2.4 | 1.0 | 9.5
O=C(NCCc1ccccc1)c1ccc2c(c1)OCCO2 | 0.3 | -1.2 | 46.0 | -0.1 | -1.4 | -0.8 | /
O=C(CSc1ccccn1)Nc1ccc2c(c1)C(=O)c1ccccc1C2=O | -0.4 | 5.7 | -119.2 | -3.7 | -1.2 | -3.5 | /
C[C@H](CO)N1C[C@H](C)[C@@H](CN(C)S(=O)(=O)c2ccccc2)Oc2ccc(NC(=O)Nc3ccc(C(F)(F)F)cc3)cc2C1=O | 0.3 | 35.0* | -26.4 | 2.2 | -6.3 | / | 5.5
Cc1cc2cc(CNS(=O)(=O)c3ccc4ccccc4c3)ccc2n1C | 0.6 | 35.1* | -5.7 | -3.6 | / | 6.4 | 33.5
CCC(C)NC(=O)c1cccc(OCc2c(C)noc2C)c1 (stereo not given) | -0.1 | -1.4 | -1.2 | -8.1 | -2.8 | 5.0 | /
O=C1CCCCC1Sc1nnc(Cc2cccs2)n1CCc1ccccc1 (stereo not given) | -0.1 | 8.6 | -29.6 | -2.1 | -6.1 | -2.6 | /
NC(=O)c1ccc[n+](CC(=O)c2ccc(Cl)c(Cl)c2)c1 | 1.3 | -2.8 | -29.5 | -2.5 | -6.0 | -0.1 | /
Cn1cc(/C=C(\NC(=O)c2ccccc2Cl)C(=O)NCCCN2CCOCC2)c2ccccc21 | 3.6 | -2.3 | 2.2 | -2.8 | -9.3 | -2.9 | /
COc1cc(NC(=O)c2cccnc2)ccc1-c1cc2ccccc2oc1=O | 0.5 | / | / | / | -0.8 | 1.3 | /
N#C/C(=C\c1cn(-c2ccccc2)nc1-c1cc2ccccc2o1)c1nc2ccccc2[nH]1 | 1.0 | 28.9* | -50.8 | 0.6 | -0.2 | -1.6 | 12.0
CN(C)S(=O)(=O)c1cccc(-c2nn(-c3ccccc3)cc2/C=C(\C#N)c2nc3ccccc3[nH]2)c1 | -0.4 | 37.3* | -8.2 | -3.2 | -9.2 | 1.9 | 30.5
COc1ccc([C@@H]2CC(=O)[C@@H]3CN(S(=O)(=O)c4ccc(Cl)cc4)[C@H](c4ccc(C)cc4)C[C@@H]3N2S(=O)(=O)c2ccccc2)cc1 | 0.5 | 30.3* | 3.0 | -8.2 | 1.6 | / | 7.9
COc1ccc(C/C(N)=N/n2cnnc2)cc1 | 0.1 | -2.8 | -13.2 | -2.0 | -2.9 | -1.1 | /
O=C(Nc1cnn(Cc2ccc(F)cc2)c1)C(c1ccccc1)c1ccccc1 | 0.0 | -8.5 | 37.6 | 0.6 | -2.0 | 0.3 | /
CN=c1scc(-c2ccco2)n1/N=C/c1ccc(O)c(O)c1 | 3.8 | 23.9 | -78.2 | -6.2 | -0.2 | / | /
CCCn1c(SCC(=O)O)nc2ccccc21 | / | -6.5 | -0.1 | -8.4 | / | 0.6 | /
CNC(=O)CSc1n[nH]c(-c2cc(Cl)ccc2OC)n1 | 2.2 | -1.0 | -10.2 | -1.7 | 6.4 | -0.6 | /
Cc1ccccc1C(=O)Nc1nnc(CC(=O)N/N=C/c2cn(Cc3ccccc3)c3ccccc23)s1 | -0.3 | 45.4* | -17.6 | -1.7 | -3.5 | 1.7 | 16.5
O=C(O)/C=C/c1cn(-c2ccccc2)nc1-c1ccc(-c2ccc([N+](=O)[O-])cc2)o1 | 0.3 | 49.1* | 6.3 | -7.4 | -3.0 | 3.4 | 9.3
O=C(COc1ccc(Br)cc1Cl)NC1CCCCC1 | -1.4 | -3.3 | -89.6 | -2.9 | -2.8 | 0.2 | /
NC(=O)[C@@H]1CC2(CC(c3cccc(NC(=O)COc4ccc(Cl)cc4)c3)=NO2)CN1C(=O)COc1ccc(Cl)cc1 (stereo not given in full) | 0.3 | 47.9* | -12.0 | -2.3 | -5.5 | 6.5 | 24.1
OCCCn1c(C2CCCN2c2nc(-c3ccc(Cl)cc3)cs2)nc2cc(Cl)c(N3CCCCC3)cc21 (stereo not given) | 0.9 | 33.4* | 19.5 | -2.1 | -2.4 | -1.7 | 9.8
O=C1NC[C@H](Cc2ccccc2)N(C[C@H]2CCCN2C[C@H](Cc2ccc(O)cc2)N2C[C@H](Cc3ccc(O)cc3)N(CC3CCCCCC3)C(=O)C2=O)C1=O | 0.8 | 32.8* | -27.6 | -1.0 | -5.3 | / | 34.2
CCn1c2ccccc2c2cc(NC(=O)COC(=O)c3cc(S(N)(=O)=O)c(Cl)cc3Cl)ccc21 | 0.6 | 40.6* | -15.4 | -6.7 | -7.0 | 2.4 | 26.4
SMILES | MsrA inhibitor | NadD inh | NR2E3 ag-1 | MsrA act | GalR3 antag | NR2E3 ag-2 | NadD inh conf
Cc1cccc2c(=O)c(C(=O)NCCc3ccccc3)c[nH]c12 | -0.6 | -4.9 | -43.6 | -3.5 | -9.5 | 5.5 | /
Cc1cccc(C)c1Nc1n[nH]c(=S)s1 | -1.3 | 17.4 | -8.3 | 7.5 | -0.7 | / | /
CCOC(=O)CNC(=O)CNC(=O)c1ccc(OC(C)C)cc1 | -0.1 | -4.2 | -11.2 | -2.8 | 0.7 | -0.2 | /
CC(C)c1cccc(-c2ccc3c(c2)S(=O)(=O)c2cccc(C(=O)NCc4ccccc4)c2C3=O)c1 | -0.7 | 17.9 | 24.2 | -3.5 | -2.8 | / | /
Oc1csc(Cc2nc(-c3ccc4ccccc4c3)cs2)n1 | 2.1 | 56.0* | -83.8 | -8.2 | -1.6 | -0.1 | 38.1
CC(C)C[C@@H](CN1CCC[C@@H]1CN1C(=O)C(=O)NC[C@@H]1Cc1ccccc1)N1C[C@H](Cc2ccc(O)cc2)N(CC2CCCCCC2)C(=O)C1=O | 1.0 | 23.8 | 6.2 | -2.1 | -4.2 | / | /
Nc1scc2c(C(=O)N/N=C/c3ccc(Cl)cc3)nn(-c3ccccc3)c(=O)c12 | 0.2 | 39.6* | -36.0 | 3.5 | -3.7 | 4.4 | 14.5
O=c1[nH]c2ccc(Cl)cc2c(-c2ccccc2)c1SC(=S)N1CCOCC1 | -0.2 | 40.3* | -21.7 | -1.8 | -4.6 | -0.8 | -8.1
O=C(C[C@H]1C[C@H](C(=O)N2CCOCC2)[C@@]2(CCC3CCCC3)c3[nH]c4cc(-c5ccco5)ccc4c3CCN2C1=O)NCCC1=CCCCC1 | / | 28.6* | 3.4 | -3.0 | / | / | 13.3
CCOc1ccc2c(ccc(/C=C/c3cc(C)c4cccnc4c3O)[n+]2C)c1 | / | 55.1* | -16.0 | 0.8 | / | / | 88.7*
